The target of assay [1] is T1, Macrophage metalloelastase (Homo sapiens, UniProt P39900). Description: Binding affinity to MMP-12 catalytic domain (unknown origin) assessed as hydrodynamic radius by dynamic light scattering method. An outline of the steps:
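Samples in glass tubes sat in a thermostatic cell filled with decahydronaphthalene for refractive-index matching. Cumulant fitting of the light-scattering data gave the diffusion coefficient of the complexes, and the average hydrodynamic radius came from the Stokes–Einstein relation assuming spherical particles.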
Target sequence in this assay (P39900 106-470 limits assumed): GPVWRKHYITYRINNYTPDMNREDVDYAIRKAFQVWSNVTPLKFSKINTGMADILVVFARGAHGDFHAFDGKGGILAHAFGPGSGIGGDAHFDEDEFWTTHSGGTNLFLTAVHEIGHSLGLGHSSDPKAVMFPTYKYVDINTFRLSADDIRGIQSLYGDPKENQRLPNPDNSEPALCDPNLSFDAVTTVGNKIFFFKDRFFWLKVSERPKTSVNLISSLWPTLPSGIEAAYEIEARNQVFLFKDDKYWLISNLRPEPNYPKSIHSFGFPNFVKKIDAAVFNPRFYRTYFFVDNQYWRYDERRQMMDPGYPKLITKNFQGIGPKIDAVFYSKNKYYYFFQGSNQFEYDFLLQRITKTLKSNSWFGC

The target in assay [2] is T2, Matrix metalloproteinase-9 (Homo sapiens, UniProt P14780). Description: Inhibition of MMP-9 catalytic domain (unknown origin).
Another assay deals with T3, Interstitial collagenase (Homo sapiens, UniProt P03956).
T3 sequence (P03956 whole entry): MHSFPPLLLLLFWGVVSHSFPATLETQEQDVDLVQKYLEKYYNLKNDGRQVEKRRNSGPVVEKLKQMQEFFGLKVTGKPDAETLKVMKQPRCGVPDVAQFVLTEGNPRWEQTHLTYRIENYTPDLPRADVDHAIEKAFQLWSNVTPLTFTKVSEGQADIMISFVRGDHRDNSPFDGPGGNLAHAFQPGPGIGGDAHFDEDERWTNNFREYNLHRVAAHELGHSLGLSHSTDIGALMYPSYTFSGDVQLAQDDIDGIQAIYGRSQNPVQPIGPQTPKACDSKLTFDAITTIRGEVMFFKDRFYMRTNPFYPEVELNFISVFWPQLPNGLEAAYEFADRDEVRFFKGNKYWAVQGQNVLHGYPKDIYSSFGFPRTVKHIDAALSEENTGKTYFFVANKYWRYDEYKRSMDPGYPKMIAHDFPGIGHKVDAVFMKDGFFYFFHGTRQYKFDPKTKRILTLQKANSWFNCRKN
Description: Inhibition of MMP-1 (unknown origin) assessed as inhibition of hydrolysis of Mca-Pro-Leu-Gly-Leu-Dpa-Ala-Arg-NH2 substrate by fluorimetric assay.

Assay [3] addresses 72 kDa type IV collagenase (Homo sapiens, UniProt P08253). Description: Inhibition of MMP-2 (unknown origin) assessed as inhibition of hydrolysis of Mca-Pro-Leu-Gly-Leu-Dpa-Ala-Arg-NH2 substrate by fluorimetric assay.
Another assay concerns the target T4, Matrilysin (Homo sapiens, UniProt P09237).
T4 sequence (P09237 whole entry): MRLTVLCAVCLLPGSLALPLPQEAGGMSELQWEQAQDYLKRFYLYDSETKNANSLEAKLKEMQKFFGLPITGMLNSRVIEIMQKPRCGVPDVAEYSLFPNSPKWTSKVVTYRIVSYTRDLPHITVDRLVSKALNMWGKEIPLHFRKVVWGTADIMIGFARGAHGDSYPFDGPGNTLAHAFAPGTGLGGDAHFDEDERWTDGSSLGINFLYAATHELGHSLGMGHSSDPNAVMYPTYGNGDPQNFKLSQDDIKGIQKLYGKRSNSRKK
Description: Inhibition of MMP-7 (unknown origin) assessed as inhibition of hydrolysis of Mca-Pro-Leu-Gly-Leu-Dpa-Ala-Arg-NH2 substrate by fluorimetric assay.

For assay [4], the target named is T2, Matrix metalloproteinase-9. Description: Inhibition of human recombinant MMP-9 catalytic domain (112 to 445 residues) expressed in Escherichia coli assessed as inhibition of hydrolysis of Mca-Pro-Leu-Gly-Leu-Dpa-Ala-Arg-NH2 substrate by fluorimetric assay. A digest of the protocol:
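Inhibition constant toward MMP-9 was determined fluorimetrically by monitoring hydrolysis of the quenched peptide substrate Mca-Pro-Leu-Gly-Leu-Dpa-Ala-Arg-NH₂.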

Another assay concerns the target Collagenase 3 (Homo sapiens, UniProt P45452). Description: Inhibition of MMP-13 (unknown origin) assessed as inhibition of hydrolysis of Mca-Pro-Leu-Gly-Leu-Dpa-Ala-Arg-NH2 substrate by fluorimetric assay.
The target in assay [5] is T1, Macrophage metalloelastase. Description: Inhibition of MMP-12 catalytic domain (unknown origin) assessed as inhibition of hydrolysis of Mca-Pro-Leu-Gly-Leu-Dpa-Ala-Arg-NH2 substrate by fluorimetric assay.
Target sequence in this assay (P39900 whole entry, the tested form may be a part): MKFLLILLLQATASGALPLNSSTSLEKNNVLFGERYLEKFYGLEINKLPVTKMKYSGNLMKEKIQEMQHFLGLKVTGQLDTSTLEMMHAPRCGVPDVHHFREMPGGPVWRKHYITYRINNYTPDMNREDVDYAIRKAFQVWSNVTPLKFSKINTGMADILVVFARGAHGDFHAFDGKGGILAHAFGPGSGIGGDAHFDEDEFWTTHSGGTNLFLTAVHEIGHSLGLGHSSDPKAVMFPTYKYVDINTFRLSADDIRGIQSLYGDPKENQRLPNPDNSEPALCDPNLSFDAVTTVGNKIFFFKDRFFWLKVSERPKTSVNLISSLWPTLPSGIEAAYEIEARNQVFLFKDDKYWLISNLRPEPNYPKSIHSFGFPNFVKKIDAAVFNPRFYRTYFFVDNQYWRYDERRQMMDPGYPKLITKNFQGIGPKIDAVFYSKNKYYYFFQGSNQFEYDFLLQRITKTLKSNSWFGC
Assay [6] concerns the target T1, Macrophage metalloelastase. Description: Binding affinity to 15N-enriched MMP-12 catalytic domain (unknown origin) at 0.2 mM by 2D 1H-15N HSQC NMR spectroscopy. An outline of the steps:
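Ligand was added from a DMSO-d₆ solution to a final 0.2 mM with 1% DMSO-d₆. Amide NH resonances were followed by sensitivity-enhanced 2D ¹H-¹⁵N HSQC, and spectral changes were the binding read-out.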
Target sequence in this assay (P39900 106-470 limits assumed): as the sequence (P39900 106-470 limits assumed) above

The structures appear in SMILES notation. Calls of active or inactive are those of the source. The rule behind the calls is not given here.

For three molecules, Activity and Ki results are on record in ChEMBL document CHEMBL3875192, “Synthesis and binding monitoring of a new nanomolar PAMAM-based matrix metalloproteinases inhibitor (MMPIs)” (Bioorg Med Chem, 2017).

T2 sequence (P14780 whole entry, the tested form may be a part): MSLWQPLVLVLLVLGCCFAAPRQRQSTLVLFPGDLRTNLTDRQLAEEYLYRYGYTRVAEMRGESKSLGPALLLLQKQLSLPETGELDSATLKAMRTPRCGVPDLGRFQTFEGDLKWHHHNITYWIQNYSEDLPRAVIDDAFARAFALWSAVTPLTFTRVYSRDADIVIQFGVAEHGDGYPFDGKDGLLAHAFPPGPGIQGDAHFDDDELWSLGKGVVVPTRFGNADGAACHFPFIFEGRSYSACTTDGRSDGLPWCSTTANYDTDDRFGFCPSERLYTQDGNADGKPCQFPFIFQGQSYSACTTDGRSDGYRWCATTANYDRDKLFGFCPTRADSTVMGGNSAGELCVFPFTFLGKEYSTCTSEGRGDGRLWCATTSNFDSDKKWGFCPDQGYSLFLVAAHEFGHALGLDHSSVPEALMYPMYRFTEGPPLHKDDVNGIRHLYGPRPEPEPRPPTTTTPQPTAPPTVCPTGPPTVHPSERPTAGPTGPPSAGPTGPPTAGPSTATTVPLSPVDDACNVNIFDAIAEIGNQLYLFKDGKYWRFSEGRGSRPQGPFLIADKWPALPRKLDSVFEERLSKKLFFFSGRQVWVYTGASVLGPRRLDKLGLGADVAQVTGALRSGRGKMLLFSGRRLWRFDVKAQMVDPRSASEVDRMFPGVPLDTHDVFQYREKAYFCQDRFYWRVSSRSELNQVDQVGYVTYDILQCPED
Sequence of 72 kDa type IV collagenase (P08253 whole entry): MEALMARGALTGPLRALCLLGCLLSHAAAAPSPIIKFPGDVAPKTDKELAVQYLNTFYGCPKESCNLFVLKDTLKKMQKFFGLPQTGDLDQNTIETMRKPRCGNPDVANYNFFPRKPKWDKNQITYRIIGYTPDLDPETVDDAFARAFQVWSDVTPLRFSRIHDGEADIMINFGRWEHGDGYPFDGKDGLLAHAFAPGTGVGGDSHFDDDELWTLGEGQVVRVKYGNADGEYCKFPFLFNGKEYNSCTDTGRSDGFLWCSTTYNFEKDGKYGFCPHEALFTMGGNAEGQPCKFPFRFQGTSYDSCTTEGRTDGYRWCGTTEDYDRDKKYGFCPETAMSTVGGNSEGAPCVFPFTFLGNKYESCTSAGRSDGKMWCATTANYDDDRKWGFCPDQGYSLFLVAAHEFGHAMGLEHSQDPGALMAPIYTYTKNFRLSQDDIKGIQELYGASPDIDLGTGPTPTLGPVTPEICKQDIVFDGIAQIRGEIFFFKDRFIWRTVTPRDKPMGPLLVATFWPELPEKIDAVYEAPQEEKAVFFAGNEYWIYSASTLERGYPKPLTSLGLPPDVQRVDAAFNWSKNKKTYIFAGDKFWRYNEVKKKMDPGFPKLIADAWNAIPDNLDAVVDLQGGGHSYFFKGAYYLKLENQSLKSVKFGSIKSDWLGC

On to `COc1ccc(S(=O)(=O)N(CC(=O)NO)CC(C)C)cc1`, for which the Activity in assay [1] was 2.1 nm.

As usually defined, the Ki is a dissociation constant, usually derived from enzyme kinetics or from competition with a known ligand. In the case of `COc1ccc(S(=O)(=O)N(CCNC(=O)CCCCC(=O)NCCNC(=O)CCN(CCNC(=O)OC(C)(C)C)CCC(=O)NCCNC(=O)CCCCC(=O)NCCN([C@H](CO)C(=O)NO)S(=O)(=O)c2ccc(OC)cc2)[C@H](CO)C(=O)NO)cc1`, the Ki in assay [2] was found to be 0.289 µM.

`COc1ccc(S(=O)(=O)N(CCCCCNC(=O)CCCCC(=O)NCCNC(=O)CCN(CCNC(=O)OC(C)(C)C)CCC(=O)NCCNC(=O)CCCCC(=O)NCCCCCN([C@H](CO)C(=O)NO)S(=O)(=O)c2ccc(OC)cc2)[C@H](CO)C(=O)NO)cc1`: the Ki on Interstitial collagenase worked out at 0.143 µM; in assay [3], 0.0159 µM; on Matrilysin, 3.76 µM; in assay [4] it was 0.018 µM; at Collagenase 3, 0.0575 µM; in assay [5], 0.023 µM. Also, in assay [6], the outcome was Active. Also, the Activity in assay [1] was 3 nm.
